Reference: ChEMBL document CHEMBL1137220, “2-(2-(dimethylaminomethyl)phenoxy)-5-iodophenylamine: an improved serotonin transporter imaging agent” (J Med Chem, 2004)

How the values were obtained:
[1] = Regional brain distribution in rat cortex was determined after 24-hours of intravenous administration of the compound; [125I]- is used as radioactive isotope; format: ADME; settings: in vivo
Outline: (§1)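 Rats, three per group, injected with 10 μCi tracer in 0.2 mL saline via the femoral vein under ether anesthesia and killed by cardiac excision at the stated time. Cortex (frontal plus occipital), striatum, hippocampus, cerebellum and hypothalamus were dissected, weighed and gamma-counted. Values are % dose/g, calculated by comparison with counts of a 100-fold diluted aliquot of the injected dose.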

[2] = Distribution ratio in striatum and cerebellum was determined after 120 min of intravenous administration of the compound; [125I]- is used as radioactive isotope; format: ADME, tissue-based; settings: rat, 2 h
Outline: (§2)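 Rats, three per group, given 10 μCi tracer in 0.2 mL saline into the femoral vein under ether anesthesia, then killed by cardiac excision at the stated time. Brain regions were dissected, weighed and counted. Percent dose/g was calculated against a 1% diluted aliquot of the injected dose. The ratio is (region − cerebellum)/cerebellum on a % dose/g basis, with cerebellum as background.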

[3] = Distribution ratio in cortex and cerebellum was determined after 120 min of intravenous administration of the compound; [125I]- is used as radioactive isotope; format: ADME, tissue-based; settings: rat, 2 h
Outline: (§3)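 After femoral-vein injection of 10 μCi [¹²⁵I] tracer in 0.2 mL saline under ether anaesthesia (three rats per group), brain regions were dissected, weighed and counted: cortex (frontal plus occipital), hippocampus, hypothalamus and cerebellum. %dose/g was calculated against a diluted injected-dose standard. Ratio = (region − cerebellum)/cerebellum on a %dose/g basis, with cerebellum as the background region.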

[4] = Distribution ratio in cortex and cerebellum was determined after 240 min of intravenous administration of the compound; [125I]- is used as radioactive isotope; format: ADME, tissue-based; settings: rat, 4 h; outline: as §3
[5] = Distribution ratio in hypothalamus and cerebellum was determined after 2 min of intravenous administration of the compound; [125I]- is used as radioactive isotope; format: ADME, tissue-based; settings: rat; outline: as §3
[6] = Distribution ratio in hippocampus and cerebellum was determined after 240 min of intravenous administration of the compound; [125I]- is used as radioactive isotope; format: ADME, tissue-based; settings: rat, 4 h; outline: as §3
[7] = Distribution ratio in hypothalamus and cerebellum was determined after 240 min of intravenous administration of the compound; [125I]- is used as radioactive isotope; format: ADME, tissue-based; settings: rat, 4 h; outline: as §3
[8] = Distribution ratio in hypothalamus and cerebellum was determined after 6 hours of intravenous administration of the compound; [125I]- is used as radioactive isotope; format: ADME, tissue-based; settings: rat; outline: as §2
[9] = Regional brain distribution in rat cerebellum was determined after 6 hours of intravenous administration of the compound; [125I]- is used as radioactive isotope; format: ADME, tissue-based; settings: in vivo; outline: as §1
[10] = Regional brain distribution in rat cerebellum was determined after 11 hours of intravenous administration of the compound; [125I]- is used as radioactive isotope; format: ADME, tissue-based; settings: in vivo; outline: as §1
[11] = Regional brain distribution in rat hypothalamus was determined after 24 hours of intravenous administration of the compound; [125I]- is used as radioactive isotope; format: ADME, tissue-based; settings: in vivo; outline: as §1
[12] = Distribution ratio in cortex and cerebellum was determined after 2 min of intravenous administration of the compound; [125I]- is used as radioactive isotope; format: ADME, tissue-based; settings: rat; outline: as §3
[13] = target: Sodium-dependent dopamine transporter (Homo sapiens, UniProt Q01959); test: Binding affinity for dopamine transporter expressed in […] cells; format: cell-based
Outline: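 Membranes from confluent pig kidney LLC-PK₁ cells stably expressing the respective transporter, homogenized and pelleted, 30–40 μg protein. Incubated with 0.4 nM [¹²⁵I]IPT or [¹²⁵I]IDAM and 8–10 competitor concentrations (10⁻¹⁰ to 10⁻⁵ M) in 50 mM Tris-HCl pH 7.4, 120 mM NaCl, 0.1% BSA, 1 h at room temperature. Nonspecific binding was defined with 10 μM CFT for IPT and 1 μM IDAM for IDAM. Filtration, gamma counting, nonlinear regression for Ki.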

[14] = Biodistribution in rat brain was determined after 2 min of intravenous administration of the compound; [125I]- is used as radioactive isotope; format: ADME, organism-based; settings: in vivo
Outline: (§4)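 Rats under ether anesthesia, three per group, received 10 μCi tracer in 0.2 mL saline into the femoral vein. They were killed by cardiac excision under ether at each time point. Organs were removed, weighed and counted. Percent dose per organ was calculated against a 1%-of-injected-dose standard counted at the same time.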

[15] = Biodistribution in rat heart was determined after 60 min of intravenous administration of the compound; [125I]- is used as radioactive isotope; format: ADME, organism-based; settings: in vivo, 1 h; outline: as §4
[16] = Biodistribution in rat lung was determined after 240 min of intravenous administration of the compound; [125I]- is used as radioactive isotope; format: ADME, organism-based; settings: in vivo, 4 h; outline: as §4
[17] = Biodistribution in rat lung was determined after 6 hours of intravenous administration of the compound; [125I]- is used as radioactive isotope; format: ADME, organism-based; settings: in vivo; outline: as §4
[18] = Biodistribution in rat skin was determined after 120 min of intravenous administration of the compound; [125I]- is used as radioactive isotope; format: ADME, organism-based, Zone of skin; settings: in vivo, 2 h
Outline: (§5)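 Rats, three per group, under ether anaesthesia, received 10 μCi of [¹²⁵I]-labelled tracer in 0.2 mL saline into the femoral vein. They were killed by cardiac excision under ether at each time point. Organs were removed, weighed and counted. Percent dose per organ was calculated against counts of a 1% aliquot of the injected dose (100-fold diluted) counted at the same time.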

[19] = Biodistribution in rat heart was determined after 6 hours of intravenous administration of the compound; [125I]- is used as radioactive isotope; format: ADME, organism-based; settings: in vivo; outline: as §4
[20] = Biodistribution in rat thyroid was determined after 30 min of intravenous administration of the compound; [125I]- is used as radioactive isotope; format: ADME, organism-based, Thyroid gland; settings: in vivo, 0.5 h; outline: as §5
[21] = Biodistribution in rat lung was determined after 11 hours of intravenous administration of the compound; [125I]- is used as radioactive isotope; format: ADME, organism-based; settings: in vivo; outline: as §4
[22] = Biodistribution in rat muscle was determined after 30 min of intravenous administration of the compound; [125I]- is used as radioactive isotope; format: ADME, organism-based, Muscle tissue; settings: in vivo, 0.5 h; outline: as §5
[23] = Biodistribution in rat muscle was determined after 60 min of intravenous administration of the compound; [125I]- is used as radioactive isotope; format: ADME, organism-based, Muscle tissue; settings: in vivo, 1 h; outline: as §5
[24] = Biodistribution in rat brain was determined after 24 hours of intravenous administration of the compound; [125I]- is used as radioactive isotope; format: ADME, organism-based; settings: in vivo; outline: as §4
[25] = Biodistribution in rat heart was determined after 11 hours of intravenous administration of the compound; [125I]- is used as radioactive isotope; format: ADME, organism-based; settings: in vivo; outline: as §4
[26] = Biodistribution in rat kidney was determined after 240 min of intravenous administration of the compound; [125I]- is used as radioactive isotope; format: ADME, organism-based; settings: in vivo, 4 h; outline: as §4
[27] = Biodistribution in rat muscle was determined after 120 min of intravenous administration of the compound; [125I]- is used as radioactive isotope; format: ADME, organism-based, Muscle tissue; settings: in vivo, 2 h; outline: as §5
[28] = Biodistribution in rat kidney was determined after 11 hours of intravenous administration of the compound; [125I]- is used as radioactive isotope; format: ADME, organism-based; settings: in vivo; outline: as §4
[29] = Biodistribution in rat muscle was determined after 11 hours of intravenous administration of the compound; [125I]- is used as radioactive isotope; format: ADME, organism-based, Muscle tissue; settings: in vivo; outline: as §5
[30] = Biodistribution in rat muscle was determined after 24 hours of intravenous administration of the compound; [125I]- is used as radioactive isotope; format: ADME, organism-based, Muscle tissue; settings: in vivo; outline: as §5
[31] = Regional brain distribution in rat cerebellum was determined after 120 min of intravenous administration of the compound; [125I]- is used as radioactive isotope; format: ADME, tissue-based; settings: in vivo, 2 h; outline: as §1

Sodium-dependent dopamine transporter, sequence (Q01959 whole entry): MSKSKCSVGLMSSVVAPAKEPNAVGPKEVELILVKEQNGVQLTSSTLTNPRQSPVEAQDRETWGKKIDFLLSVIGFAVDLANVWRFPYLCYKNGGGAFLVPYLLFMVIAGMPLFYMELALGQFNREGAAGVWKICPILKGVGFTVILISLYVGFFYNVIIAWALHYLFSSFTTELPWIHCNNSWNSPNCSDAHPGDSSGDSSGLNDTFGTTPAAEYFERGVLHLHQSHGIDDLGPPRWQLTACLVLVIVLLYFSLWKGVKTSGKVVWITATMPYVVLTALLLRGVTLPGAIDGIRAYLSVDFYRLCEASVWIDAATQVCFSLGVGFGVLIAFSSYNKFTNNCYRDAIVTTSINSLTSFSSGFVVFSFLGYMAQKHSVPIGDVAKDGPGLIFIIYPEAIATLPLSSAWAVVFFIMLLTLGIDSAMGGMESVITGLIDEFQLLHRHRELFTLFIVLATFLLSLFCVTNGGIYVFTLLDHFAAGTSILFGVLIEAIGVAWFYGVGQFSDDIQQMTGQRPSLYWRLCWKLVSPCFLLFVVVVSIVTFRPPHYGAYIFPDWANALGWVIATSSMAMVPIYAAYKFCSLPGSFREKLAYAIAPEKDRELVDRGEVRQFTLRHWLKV

## CN(C)Cc1ccccc1Oc1ccc(I)cc1N
[1]
  Dose/g: 0.004%
[2]
  Dose/g: 2.53%
[3]
  Dose/g: 1.48%
[4]
  Dose/g: 1.12%
[5]
  Dose/g: 0.24%
[6]
  Dose/g: 2.47%
[7]
  Dose/g: 4.49%
[8]
  Dose/g: 2.64%
[9]
  Dose/g: 0.027%
[10]
  Dose/g: 0.01%
[11]
  Dose/g: 0.006%
[12]
  Dose/g: 0.56%
[13]
  Ki: 309 nM
[14]
  Dose: 1.77%
[15]
  Dose: 0.2%
[16]
  Dose: 0.37%
[17]
  Dose: 0.25%
[18]
  Dose: 12.5%
[19]
  Dose: 0.08%
[20]
  Dose: 0.15%
[21]
  Dose: 0.16%
[22]
  Dose: 18.1%
[23]
  Dose: 12.9%
[24]
  Dose: 0.01%
[25]
  Dose: 0.06%
[26]
  Dose: 0.61%
[27]
  Dose: 9.18%
[28]
  Dose: 0.4%
[29]
  Dose: 4.01%
[30]
  Dose: 1.13%
[31]
  Dose/g: 0.21%
